Reference: ChEMBL document CHEMBL1155083, “Piperazine sulfonamides as potent, selective, and orally available 11beta-hydroxysteroid dehydrogenase type 1 inhibitors with efficacy in the rat cortisone-induced hyperinsulinemia model” (J Med Chem, 2008)
Active and inactive are the calls of the source. The rule behind the calls is not given here.

Legend:
[1] = target: T1, 11-beta-hydroxysteroid dehydrogenase 1 (Mus musculus, UniProt P50172); experiment: Inhibition of C57BL/6 mouse 11betaHSD1 in presence of human serum
T1 sequence (P50172 whole entry): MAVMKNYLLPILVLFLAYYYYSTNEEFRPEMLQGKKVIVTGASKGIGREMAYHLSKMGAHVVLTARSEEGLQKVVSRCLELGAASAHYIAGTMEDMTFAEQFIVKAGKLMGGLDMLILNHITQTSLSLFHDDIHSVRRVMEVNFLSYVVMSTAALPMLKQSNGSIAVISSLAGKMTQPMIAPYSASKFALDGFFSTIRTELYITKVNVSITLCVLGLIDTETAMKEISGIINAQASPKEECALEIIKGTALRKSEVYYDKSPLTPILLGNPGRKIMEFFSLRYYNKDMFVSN

[2] = target: 11-beta-hydroxysteroid dehydrogenase 1 (Homo sapiens, UniProt P28845); experiment: Inhibition of human 11betaHSD1 expressed in CHO cells by cell based assay
Sequence of 11-beta-hydroxysteroid dehydrogenase 1 (Homo sapiens, UniProt P28845) (P28845 whole entry): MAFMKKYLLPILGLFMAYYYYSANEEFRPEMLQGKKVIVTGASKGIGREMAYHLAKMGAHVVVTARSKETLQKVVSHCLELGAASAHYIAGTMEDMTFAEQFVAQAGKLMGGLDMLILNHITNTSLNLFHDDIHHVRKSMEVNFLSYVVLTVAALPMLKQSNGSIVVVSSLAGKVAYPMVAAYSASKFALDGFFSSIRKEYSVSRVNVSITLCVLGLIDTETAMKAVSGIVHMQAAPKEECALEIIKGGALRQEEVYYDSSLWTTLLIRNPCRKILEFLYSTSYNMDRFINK

Rattus norvegicus [3] = experiment: Ex vivo inhibition of 11betaHSD1 in Sprague-Dawley rat assessed as conversion of [3H]cortisone to [3H]cortisole in liver at 30 mg/kg, po after 2 hrs; format: functional
[4] = AUC in Sprague-Dawley rat at 30 mg/kg, po; format: ADME, organism-based; set-up: dose 30 mg/kg, route oral; settings: plasma
Outline: (§1)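 Oral PK in rats; single dose 30 mg/kg by gavage, formulated in 0.5% methyl cellulose/2% Tween; plasma exposure reported as Cmax (ng/mL) and AUC (ng·h/mL).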

[5] = Cmax in Sprague-Dawley rat at 30 mg/kg, po; format: ADME, organism-based; set-up: dose 30 mg/kg, route oral; settings: in vivo; outline: as §1
[6] = Oral bioavailability in mouse at 30 mg/kg; format: ADME, organism-based; settings: in vivo
Rattus norvegicus [7] = experiment: Effect on cortisone-induced Sprague-Dawley rat hyperinsulinemia model assessed as reduction in insulin at 60 mg/kg, bid after 7 days; format: functional; set-up: scale not given: the % may be the effect or the level left
Outline: (§2)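 Male SD rats given cortisone in drinking water (2 mg/mL); inhibitors dosed orally b.i.d. for 7 days. On day 7, body weight, food intake, liquid consumption, plasma glucose and serum insulin were measured; insulin reduction expressed as percent.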

Mus musculus [8] = experiment: Ex vivo inhibition of 11betaHSD1 in C57BL/6 mouse assessed as conversion of [3H]cortisone to [3H]cortisole in liver at 30 mg/kg, po; format: functional; settings: C57BL/6, Liver
Outline: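 Mice dosed orally; sacrificed 5 h after dosing. Liver samples taken and 11β-HSD1 conversion of cortisone to cortisol measured; percent inhibition reported.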

[9] = Clearance in mouse at 2 mg/kg, iv; format: ADME, organism-based; set-up: dose 2 mg/kg, route intravenous; settings: in vivo
[10] = Metabolic stability assessed as half life in mouse liver microsomes
[11] = target: T2, 11-beta-hydroxysteroid dehydrogenase type 2 (Homo sapiens) (UniProt P80365); experiment: Inhibition of 11betaHSD2 at 100 uM by cell based assay
T2 sequence (whole entry): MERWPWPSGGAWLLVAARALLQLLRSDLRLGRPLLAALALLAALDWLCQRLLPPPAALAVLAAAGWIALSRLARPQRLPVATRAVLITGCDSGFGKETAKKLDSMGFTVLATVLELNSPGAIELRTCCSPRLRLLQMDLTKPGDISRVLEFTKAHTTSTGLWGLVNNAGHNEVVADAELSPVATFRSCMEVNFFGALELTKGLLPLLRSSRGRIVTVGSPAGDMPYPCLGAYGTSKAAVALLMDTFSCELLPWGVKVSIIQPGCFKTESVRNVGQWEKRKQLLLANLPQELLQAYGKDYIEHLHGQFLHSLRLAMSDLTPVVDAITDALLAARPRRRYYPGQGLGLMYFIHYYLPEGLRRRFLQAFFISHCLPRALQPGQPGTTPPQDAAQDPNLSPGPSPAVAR

Rattus norvegicus [12] = species on record: Rattus norvegicus; experiment: Effect on glucose level in cortisone-induced Sprague-Dawley rat hyperinsulinemia model; format: functional, organism-based; outline: as §2
[13] = target: 11-beta-hydroxysteroid dehydrogenase 1 (Rattus norvegicus, UniProt P16232); experiment: Inhibition of rat 11betaHSD1
Sequence of 11-beta-hydroxysteroid dehydrogenase 1 (Rattus norvegicus, UniProt P16232) (P16232 whole entry): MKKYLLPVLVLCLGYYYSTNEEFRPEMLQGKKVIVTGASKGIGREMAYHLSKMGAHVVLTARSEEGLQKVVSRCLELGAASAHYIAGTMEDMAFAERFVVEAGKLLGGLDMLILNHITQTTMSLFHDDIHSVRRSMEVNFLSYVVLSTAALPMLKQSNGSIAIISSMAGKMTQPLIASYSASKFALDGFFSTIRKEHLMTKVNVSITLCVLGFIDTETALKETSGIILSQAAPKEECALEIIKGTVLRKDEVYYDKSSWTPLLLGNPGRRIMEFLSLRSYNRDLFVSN
Outline: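 Potency against rat enzyme measured in a cell-based assay using CHO cells expressing rat 11β-HSD1; IC50 reported.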

[14] = target: T1, 11-beta-hydroxysteroid dehydrogenase 1; experiment: Inhibition of mouse 11betaHSD1 expressed in CHO cells by cell based assay
[15] = Metabolic stability assessed as half life in human liver microsomes
Rattus norvegicus [16] = experiment: Effect on cortisone-induced Sprague-Dawley rat hyperinsulinemia model assessed as reduction in insulin at 30 mg/kg, bid after 7 days; format: functional; set-up: scale not given: the % may be the effect or the level left; outline: as §2
Mus musculus [17] = experiment: Ex vivo inhibition of 11betaHSD1 in C57BL/6 mouse assessed as conversion of [3H]cortisone to [3H]cortisole in liver at 10 mg/kg, po; format: functional; settings: C57BL/6, Liver

Row | Compound | IC50 [1] [µM] | IC50 [2] [µM] | half-life [10] [min] | Activity [11] | IC50 [14] [µM] | other results
1 | C[C@@H]1CN(c2ccc(F)cc2C(F)(F)F)CCN1S(=O)(=O)c1cccc(N2CCC(O)C2)c1 (stereo partly drawn) | 0.011 | 0.01 | 11 | inactive | 0.013 | inhibition in vivo at 30 mg/kg (Rattus norvegicus [3]): 62%; AUC [4]: 1.04 µg·h/mL; Cmax [5]: 0.185 µg/mL; bioavailability [6]: 9%; Activity (Rattus norvegicus [7]): 19%; inhibition in vivo at 30 mg/kg (Mus musculus [8]): 47%; clearance [9]: 3.24 L/h/kg; Activity (Rattus norvegicus [12]): inactive; IC50 [13]: 0.013 µM
2 | C[C@@H]1CN(c2ccccc2C(F)(F)F)CCN1S(=O)(=O)c1ccc(Cl)c(Cl)c1 |  | 0.01 | 3 | inactive | 0.01 | half-life [15]: 5 min
3 | C[C@@H]1CN(c2ccc(F)cc2C(F)(F)F)CCN1S(=O)(=O)c1cccc(N2CCC(C(N)=O)C2)c1 (stereo partly drawn) | 0.014 | 0.032 |  | inactive | 0.011 | 
4 | C[C@@H]1CN(c2ccc(F)cc2C(F)(F)F)CCN1S(=O)(=O)c1cccc(N2CCNCC2)c1 | 0.19 | > 10 |  | inactive | 0.16 | 
5 | CCNC(=O)N1CCN(c2cccc(S(=O)(=O)N3CCN(c4ccc(F)cc4C(F)(F)F)C[C@H]3C)c2)CC1 | 0.22 | 0.37 |  | inactive | 0.012 | 
6 | O=C1CN(c2ncccc2C(F)(F)F)CCN1S(=O)(=O)c1ccc(Cl)c(Cl)c1 |  | 0.5 | 6 | inactive | > 10 | half-life [15]: 2 min
7 | CCN1CCN(c2cccc(S(=O)(=O)N3CCN(c4ccc(F)cc4C(F)(F)F)C[C@H]3C)c2)CC1 | 0.045 | 0.03 |  | inactive | 0.029 | 
8 | C[C@@H]1CN(c2ncccc2Cl)C[C@H](C)N1S(=O)(=O)c1ccc(Cl)c(Cl)c1 |  | 1.3 | 3 | inactive | 6.9 | half-life [15]: 6 min
9 | CC(C)N1CCN(c2cccc(S(=O)(=O)N3CCN(c4ccc(F)cc4C(F)(F)F)C[C@H]3C)c2)CC1 | 0.25 | 0.49 |  | inactive | 0.15 | 
10 | C[C@@H]1CN(c2ccc(F)cc2C(F)(F)F)CCN1S(=O)(=O)c1cccc(-n2cccn2)c1 | 0.1 | 0.013 |  | inactive | 0.012 | 
11 | C[C@@H]1CN(c2ccc(F)cc2C(F)(F)F)CCN1S(=O)(=O)c1cccc(N2CCOCC2)c1 | 0.056 | 0.013 |  | inactive | 0.011 | 
12 | O=C1CN(S(=O)(=O)c2ccc(Cl)c(Cl)c2)CCN1c1ncccc1C(F)(F)F |  | 9.9 | 30 | inactive | > 10 | half-life [15]: 30 min
13 | O=S(=O)(c1ccc(Cl)c(Cl)c1)N1CCN(c2ccccc2C(F)(F)F)CC1 |  | 0.052 | 3 | inactive | 0.42 | half-life [15]: 4 min
14 | C[C@@H]1CN(c2ccc(F)cc2C(F)(F)F)CCN1S(=O)(=O)c1cccc(N2CCN(C)CC2)c1 | 0.028 | 0.021 | 15 | inactive | 0.012 | inhibition in vivo at 30 mg/kg (Rattus norvegicus [3]): 32%; AUC [4]: 2.29 µg·h/mL; Cmax [5]: 0.246 µg/mL; bioavailability [6]: 79%; Activity (Rattus norvegicus [7]): 11%; inhibition in vivo at 30 mg/kg (Mus musculus [8]): 45%; clearance [9]: 2.16 L/h/kg; Activity (Rattus norvegicus [12]): inactive; IC50 [13]: 0.042 µM
15 | C[C@@H]1CN(c2ccc(F)cc2C(F)(F)F)CCN1S(=O)(=O)c1cccc(N2CC[C@@H](O)C2)c1 | 0.013 | 0.01 |  | inactive | 0.012 | 
16 | C[C@@H]1CN(c2ccc(F)cc2C(F)(F)F)CCN1S(=O)(=O)c1cccc(N2CC[C@H](O)C2)c1 | 0.041 | 0.028 |  | inactive | 0.02 | 
17 | COC(=O)N1CCN(c2cccc(S(=O)(=O)N3CCN(c4ccc(F)cc4C(F)(F)F)C[C@H]3C)c2)CC1 | 0.22 | 0.33 |  | inactive | 0.011 | 
18 | COC(=O)C1CCN(c2cccc(S(=O)(=O)N3CCN(c4ccc(F)cc4C(F)(F)F)C[C@H]3C)c2)C1 (stereo partly drawn) | 0.055 | 0.011 |  | inactive | 0.01 | 
19 | C[C@@H]1CN(c2ccc(F)cc2C(F)(F)F)CCN1S(=O)(=O)c1cccc(OC(C)(C)C(=O)O)c1 | 0.13 | 0.3 | > 30 | inactive | 0.037 | inhibition in vivo at 30 mg/kg (Rattus norvegicus [3]): 35%; Activity (Rattus norvegicus [16]): 30%; AUC [4]: 51.1 µg·h/mL; Cmax [5]: 9.18 µg/mL; bioavailability [6]: 100%; inhibition in vivo at 30 mg/kg (Mus musculus [8]): 38%; clearance [9]: 1.5 L/h/kg; Activity (Rattus norvegicus [12]): inactive; IC50 [13]: 0.11 µM
20 | C[C@@H]1CN(c2ccc(F)cc2C(F)(F)F)CCN1S(=O)(=O)c1cccc(N2CCCC2C(=O)O)c1 (stereo partly drawn) | 0.032 | 0.069 |  | inactive | 0.027 | 
21 | C[C@@H]1CN(c2ncccc2Cl)[C@@H](C)CN1S(=O)(=O)c1ccc(Cl)c(Cl)c1 (relative stereo) |  | 1.6 | 2 | inactive | 4.7 | half-life [15]: 3 min
22 | O=S(=O)(c1ccc(Cl)c(Cl)c1)N1CCN(c2ccc(F)cc2C(F)(F)F)CC1 |  | 0.068 | 8 | inactive | 0.25 | half-life [15]: 12 min
23 | C[C@@H]1CN(c2ccc(F)cc2C(F)(F)F)CCN1S(=O)(=O)c1cccc(-n2ccnc2)c1 | 0.073 | 0.074 |  | inactive | 0.011 | 
24 | C[C@@H]1CN(c2ccc(F)cc2C(F)(F)F)CCN1S(=O)(=O)c1cccc(-n2cnnc2)c1 | 0.12 | 0.12 |  | inactive | 0.23 | 
25 | C[C@@H]1CN(c2ccc(F)cc2C(F)(F)F)CCN1S(=O)(=O)c1cccc(N2CCC(C(=O)O)C2)c1 (stereo partly drawn) | 0.09 | 0.16 | > 30 | inactive | 0.01 | bioavailability [6]: 100%; inhibition in vivo at 30 mg/kg (Mus musculus [8]): 36%; clearance [9]: 3.3 L/h/kg
26 | C[C@@H]1CN(c2ccc(F)cc2C(F)(F)F)CCN1S(=O)(=O)c1cccc(N2CCCCC2)c1 | 0.067 | 0.015 |  | inactive | 0.01 | 
27 | C[C@@H]1CN(c2ccc(F)cc2C(F)(F)F)CCN1S(=O)(=O)c1cccc(-n2cncn2)c1 | 0.042 | 0.026 | 12 | inactive | 0.01 | inhibition in vivo at 10 mg/kg (Mus musculus [17]): 44%; inhibition in vivo at 30 mg/kg (Rattus norvegicus [3]): 59%; AUC [4]: 1.04 µg·h/mL; Cmax [5]: 0.149 µg/mL; bioavailability [6]: 34%; Activity (Rattus norvegicus [7]): 34%; clearance [9]: 0.78 L/h/kg; Activity (Rattus norvegicus [12]): inactive; IC50 [13]: 0.081 µM
28 | O=S(=O)(c1ccc(Cl)c(Cl)c1)N1CCN(c2ncccc2C(F)(F)F)CC1 |  | 0.061 | 5 | inactive | 0.19 | half-life [15]: 5 min
29 | C[C@@H]1CN(c2ccc(F)cc2C(F)(F)F)CCN1S(=O)(=O)c1cccc(N2CCCC2)c1 | 0.056 | 0.061 |  | inactive | 0.016 | 
